Bioassay records as filed in PubChem BioAssay.
IDE inh = human IDE inhibitors in live cells, primary screen, fluorescence polarization, HEK cells, FAbetaB substrate | 320,000 tested, 0.41% active | FAbetaB cleavage | AID 434962, 2010 | inhibition, % at 5.59 µM | Insulin-degrading enzyme (Homo sapiens), P14735;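 active = percent inhibition above the average of all tested compounds plus 3 SD, set per screening campaign, cut at about 16% in these data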;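 note: IDE supplied by intact live HEK cells; FP after avidin binding of uncleaved biotin substrate so inhibition keeps polarization high; 0% = DMSO wells and 100% = 60 µM reference IDE inhibitor Ii1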
TPT1 inh = Candida albicans TPT1 enzyme inhibitors, primary screen, biochemical, fluorescence polarization | inhibition, % at 5 µM | recombinant caTPT1, FP RNA substrate dephosphorylation | AID 1962, 2009 | 300,000 tested, 0.81% active;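 active = inhibition above the mean of all tested compounds plus 3 SD, set per screening campaign, cut at about 24% in these data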;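 note: plate controls were DMSO alone for no effect and ferristatin control at 100 nM for full effect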
CSN inh = inhibitors of CSN-mediated cullin deneddylation, primary screen, biochemical, fluorescence polarization, uHTS; inhibition, % at 12.5 µM; AID 651999, 2013; COP9 signalosome complex subunit 5 (Homo sapiens), Q92905; Purified CSN, SCF-Nedd8-OG deneddylation; 360,000 tested, 0.38% active;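 active = pattern-corrected inhibition above about 35%, with an unprinted fluorescence ratio check between 0.5 and 1.5, limit read from the data, passing the limit was not always enough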;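 note: 0% = enzyme with substrate and 100% = substrate without enzyme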
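Assay system: HEK293T-derived human Csn5 enzyme; quantity: 0.24 nM enzyme; medium: Tris/NaCl/DTT buffer, pH 7.5; also added: substrate SCFSkp2-Nedd8OG, 10 nM; doses: 12.5 µM compound; schedule: 90 min reaction at room temperature; signal: FP; read-out: % inhibition of substrate cleavage by Csn5; benchmarks: substrate-only high control, full reaction low control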
IDE act = human IDE activators in live cells, primary screen, fluorescence polarization, HEK cells, FAbeta-B substrate. FAbeta-B cleavage; 0% vehicle, 100% cell-free pure enzyme wells. activation, % at 5.96 µM. 340,000 tested, 0.073% active. AID 493087, 2011;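 active = activation above the mean of all tested compounds plus 3 SD, set per screening campaign, cut at about 17% in these data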
HNF4A DNA FP = change in binding of human HNF4A to DNA, primary screen, biochemical, fluorescence polarization, FITC-DNA. Hepatocyte nuclear factor 4-alpha (Homo sapiens), P41235. activity change, % at 10 µM. AID 1224865, 2016. 1 h. 360,000 tested, 0.3% active; in the data active = activity change above about 30%, passing the limit was not always enough
Target sequence (P41235 whole entry, looked up): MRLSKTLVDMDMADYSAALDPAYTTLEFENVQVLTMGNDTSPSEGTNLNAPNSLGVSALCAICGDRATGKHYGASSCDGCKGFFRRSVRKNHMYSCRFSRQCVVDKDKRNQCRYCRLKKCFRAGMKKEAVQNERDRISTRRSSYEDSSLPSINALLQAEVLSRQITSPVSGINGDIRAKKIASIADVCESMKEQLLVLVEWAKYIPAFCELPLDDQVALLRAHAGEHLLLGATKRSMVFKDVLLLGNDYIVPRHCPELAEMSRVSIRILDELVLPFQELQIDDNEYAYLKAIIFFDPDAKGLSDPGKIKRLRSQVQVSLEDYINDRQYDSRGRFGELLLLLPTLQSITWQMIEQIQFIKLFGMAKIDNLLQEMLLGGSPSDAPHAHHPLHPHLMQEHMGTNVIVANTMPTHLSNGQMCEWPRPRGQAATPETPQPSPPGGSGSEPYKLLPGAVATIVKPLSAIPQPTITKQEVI
IDE cell inh cf = human IDE inhibitors in live cells, confirmation, fluorescence polarization, HEK cells, FAbetaB substrate | inhibition, % at 5.59 µM | 1,200 tested, 51% active | FAbetaB cleavage | AID 435028, 2010 | shares compounds with IDE inh;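 active = mean inhibition across triplicate wells above the cutoff set by the earlier primary insulin-degrading enzyme screen, cut at about 16% in these data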;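 note: 0% = DMSO wells and 100% = 60 µM reference IDE inhibitor Ii1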
HEK293 tox = cytotoxicity in HEK cells, cytotoxicity control for IDE inhibitor project, cell-based, luminescence | shares compounds with IDE inh | HEK293 cytotoxicity, ATP luminescence | inhibition, % at 5.59 µM | 1,200 tested, 28% active | AID 449730, 2010; in the data active = inhibition above about 22%;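 note: 0% = vehicle wells and 100% = reference cytotoxic drug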
* marks the source's active call; other numbers are inactive results; nt = not tested or not shown. In the library only some 1.4% were active in any assay of this set; here they are far more common.

SMILES	IDE inh	TPT1 inh	CSN inh	IDE act	HNF4A DNA FP	IDE cell inh cf	HEK293 tox
COc1ccc2c(c1)[nH]c1c(N3CCSCC3)ncnc12	14	2	0	-8	0	nt	nt
CCN=C1S/C(=C\c2cc(OCC)c(O)cc2Br)C(=O)N1CC	17*	20	-2	-17	-1	22*	23*
COc1ccc(C)cc1NCc1cc(=O)oc2cc(-c3ccccc3)c(O)cc12	20*	-2	-1	-12	-2	5	19
Cc1ccc2c(c1)CCCN2S(=O)(=O)c1cccc(C(=O)Nc2ccccc2C(=O)O)c1	41*	-5	-2	-83	-3	23*	26*
O=Cc1ccc(-n2nncc2-c2ccc([N+](=O)[O-])cc2)cc1	0	-2	-3	7	-2	nt	nt
Cc1cccc(C(=O)Nc2ccnc(-c3cccnc3)n2)c1	44*	-3	-4	-26	1	31*	12
COc1ccc(OC)c2c1C(=O)C(Cl)=C(Cl)C2=O	22*	-3	4	-102	2	18*	125*
Cn1c(SCc2nc(-c3ccc(Br)cc3)no2)nnc1-c1ccco1	9	2	-4	-8	-1	nt	nt
N=c1ccn(CC(=O)c2ccc(-c3ccccc3)cc2)cc1	43*	0	4	-27	0	11	88*
Cn1c(SCC(=O)Nc2ccc3nc(SCC(=O)N4CCCC4)sc3c2)nnc1-c1ccccc1	21*	5	nt	nt	nt	14	10
O=C(NN=Cc1c(O)ccc2ccccc12)c1ccc2c(c1)OCO2	30*	nt	6	-35	3	54*	112*
COC(=O)[C@@]1(C(C)C)N=C(c2cc(OC)c(OC)c(OC)c2)[C@]2(O1)C(=O)Nc1ccccc12	nt	nt	3	nt	-1	nt	nt
O=C(N/N=C/c1ccccc1)c1ccc(CN2C(=O)c3cccc4cccc2c34)cc1	7	-5	8	-7	-7	nt	nt
CCOC(=O)C1=C(C)N=c2s/c(=C/c3ccc(OCC(=O)O)cc3)c(=O)n2C1c1ccc(F)cc1 (stereo not drawn)	12	0	6	-2	0	nt	nt
COc1ccc(C(C)(NC(C)=O)c2nc(-c3cccc(F)c3)cs2)cc1 (stereo not drawn)	nt	nt	0	nt	0	nt	nt
C/C(=N\NC(=O)c1c(C)nc2ccccn12)c1ccccc1F	6	-3	-1	-5	2	nt	nt
C/C(Cc1ccccc1)=N\NC(=O)CNC(=O)/C=C\c1ccccc1	17*	-2	1	nt	3	2	12
COc1ccc(Cl)cc1C(=O)NCCCSc1ccccc1	5	3	7	-1	2	nt	nt
O=C(CNC(=O)c1sc2ccccc2c1Cl)NCc1cccnc1	19*	-4	1	-16	0	7	9
CCOC(=O)[C@]12CCC=C1N(CCC1=CCCCC1)C(=O)[C@H](CC(=O)N1CCCCC1)C2	nt	nt	-1	nt	2	nt	nt
Nc1ccccc1Sc1nc2ccccc2[nH]1	16*	1	2	-16	-1	6	3
COc1ccc(NC(=O)c2cccc(Oc3ccc([N+](=O)[O-])cc3Cl)c2)cc1	1	0	1	-1	2	nt	nt
CCCCOc1ccc(C(=O)Nc2cc(C)c(OCC(=O)N3CCOCC3)c(C)c2)cc1	39*	-10	0	-17	2	10	25*
COc1ccc(C2C=C(Nc3ccccc3)C(=O)N2c2ccccc2)cc1OC (stereo not drawn)	17*	9	-7	0	-6	-1	23*
Cc1ccc(C(=O)NC(=S)/C=C2\N(C)c3ccccc3C2(C)C)cc1	6	10	28	-2	13	nt	nt
SMILES	IDE inh	TPT1 inh	CSN inh	IDE act	HNF4A DNA FP	IDE cell inh cf	HEK293 tox
CC(=O)Nc1ccc(N2C(=O)c3cccc4c(O)ccc(c34)C2=O)cc1	95*	-21	-73	-30	-97	26*	3
Cc1ccsc1C(=O)OCC(=O)N(Cc1ccccc1)C(C)C	16*	nt	5	2	-3	3	12
O=[N+]([O-])c1ccc(O)c(C=Nc2cccc3ccccc23)c1	-4	-1	11	1	-3	nt	nt
O=C(O)c1ccc(-c2sc(Nc3ccccc3)n[n+]2-c2ccc(F)cc2)cc1	-4	1	-6	5	1	nt	nt
CCOC(=O)c1c(NC(=O)CC(C)C)sc(C(C)=O)c1C	2	-2	0	3	0	nt	nt
NS(=O)(=O)c1cccc(NC(=O)CSc2n[nH]c(-c3ccccc3Br)n2)c1	nt	nt	1	-3	-1	nt	nt
Cc1c(CCC(=O)NCC(=O)NCC(=O)O)c(=O)oc2cc3oc4c(c3cc12)CCCC4	24*	2	2	-12	-2	12	11
Clc1cc2cccnc2c2ccccc12	19*	-2	2	-10	-1	13	4
O=C(/C=C/c1ccccc1)c1ccc2c(c1)OCO2	0	-1	4	3	2	nt	nt
CCOc1ccc2nc(NC(=O)Cn3cnc4c3c(=O)n(C)c(=O)n4C)sc2c1	19*	-2	1	-18	-3	-2	10
S=C(Nc1ccccc1)Nc1nc2ccccc2n1CCOc1ccc(Br)cc1	26*	-1	-9	-11	-3	9	10
N#C/C(=C\Nc1ccc2cn[nH]c2c1)c1nc(-c2ccccc2)cs1	nt	nt	3	5	13	nt	nt
Cc1c(-n2cc(C(=O)c3cc(Cl)ccc3O)cc(C#N)c2=O)c(=O)n(-c2ccccc2)n1C	17*	17	12	-12	13	25*	4
COc1cccc(/C=N/Nc2ncnc3c2[nH]c2ccc(C)cc23)c1OC	63*	3	68*	-45	52*	59*	14
Cc1ccc(NC(=O)C(C)Sc2nnc(-c3cccnc3)n2-c2ccccc2)cc1 (stereo not drawn)	23*	2	5	-31	0	9	12
CCn1c(-c2cc(-c3ccccc3OC)nc3ccccc23)n[nH]c1=S	16*	-2	-4	-23	5	10	8
COC(=O)c1cnn(-c2nc(-c3ccccc3)cs2)c1N	-3	-1	3	2	0	nt	nt
CCc1c(-c2cccc(OC)c2)ncn1Cc1cccc(-c2ccccc2)c1	nt	nt	-3	nt	-3	nt	nt
